Assay results published in ChEMBL document CHEMBL5247671, “Design and Synthesis of Pyrazole-Based Macrocyclic Kinase Inhibitors Targeting BMPR2” (ACS Med Chem Lett, 2023).

Tests used:
[1] = target: T1, Glycogen synthase kinase-3 beta (Homo sapiens, UniProt P49841); experiment: Binding affinity to recombinant GSK3B (unknown origin) assessed as change in melting temperature at 10 uM by DSF assay
In short: (§1)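 Differential scanning fluorimetry on an in-house panel of 90 recombinant kinases. Stabilization is read as the shift in melting temperature (ΔTm) relative to ligand-free protein. Staurosporine served as the positive control, and binding was also compared against its ΔTm.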
Target sequence in this assay (P49841 whole entry, looked up): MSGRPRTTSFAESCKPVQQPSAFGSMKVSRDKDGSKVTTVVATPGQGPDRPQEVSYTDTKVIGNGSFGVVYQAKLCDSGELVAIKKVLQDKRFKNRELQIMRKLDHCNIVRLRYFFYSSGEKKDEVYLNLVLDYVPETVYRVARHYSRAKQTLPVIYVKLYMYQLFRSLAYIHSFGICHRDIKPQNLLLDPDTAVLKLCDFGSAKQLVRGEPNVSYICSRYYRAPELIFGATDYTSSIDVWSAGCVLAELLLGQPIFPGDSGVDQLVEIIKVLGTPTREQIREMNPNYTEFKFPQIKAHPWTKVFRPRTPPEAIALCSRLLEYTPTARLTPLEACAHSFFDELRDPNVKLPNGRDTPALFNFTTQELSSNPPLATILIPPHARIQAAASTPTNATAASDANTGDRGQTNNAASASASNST

[2] = target: T2, Bone morphogenetic protein receptor type-2 (Homo sapiens, UniProt Q13873); experiment: Inhibition of BMPR2 (174 to end residues) (unknown origin) using MBP as substrate incubated for 60 mins in presence of ATP by ADP Glo assay
T2 sequence (Q13873 whole entry): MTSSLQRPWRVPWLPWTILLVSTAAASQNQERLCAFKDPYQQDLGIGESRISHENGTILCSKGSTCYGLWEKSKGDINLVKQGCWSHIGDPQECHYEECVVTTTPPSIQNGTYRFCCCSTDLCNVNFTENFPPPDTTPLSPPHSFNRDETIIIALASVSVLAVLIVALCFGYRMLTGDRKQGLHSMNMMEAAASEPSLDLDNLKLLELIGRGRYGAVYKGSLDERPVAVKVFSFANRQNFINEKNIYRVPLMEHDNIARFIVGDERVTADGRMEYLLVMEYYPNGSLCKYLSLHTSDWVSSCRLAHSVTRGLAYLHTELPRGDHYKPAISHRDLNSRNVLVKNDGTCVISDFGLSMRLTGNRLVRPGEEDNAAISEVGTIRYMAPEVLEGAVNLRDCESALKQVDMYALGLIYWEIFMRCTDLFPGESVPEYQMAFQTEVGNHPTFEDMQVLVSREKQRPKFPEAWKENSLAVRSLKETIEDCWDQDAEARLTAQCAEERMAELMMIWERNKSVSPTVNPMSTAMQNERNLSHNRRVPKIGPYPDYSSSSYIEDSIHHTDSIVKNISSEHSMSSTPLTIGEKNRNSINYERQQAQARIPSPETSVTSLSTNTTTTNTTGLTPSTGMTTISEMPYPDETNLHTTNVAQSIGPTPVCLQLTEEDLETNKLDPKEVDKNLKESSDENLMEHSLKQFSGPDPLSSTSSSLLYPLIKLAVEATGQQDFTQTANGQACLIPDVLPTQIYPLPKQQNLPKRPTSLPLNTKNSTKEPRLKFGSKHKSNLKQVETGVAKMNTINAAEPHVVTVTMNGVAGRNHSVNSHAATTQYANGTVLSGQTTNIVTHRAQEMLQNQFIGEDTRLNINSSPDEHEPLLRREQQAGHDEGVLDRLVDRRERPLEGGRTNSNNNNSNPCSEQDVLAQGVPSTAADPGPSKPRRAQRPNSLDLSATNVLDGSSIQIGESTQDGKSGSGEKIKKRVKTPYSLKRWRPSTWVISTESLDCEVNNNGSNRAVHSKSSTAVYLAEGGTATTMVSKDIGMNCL
In short: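 Enzymatic inhibition of the BMPR2 kinase was read out by ADP-Glo detection of ADP formed, and IC50 values were derived from concentration–response data.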

[3] = target: T3, Bone morphogenetic protein receptor type-2 (Homo sapiens) (UniProt Q13873); experiment: Binding affinity to recombinant BMPR2 (unknown origin) assessed as change in melting temperature at 10 uM by DSF assay; in short: as §1
T3 sequence (whole entry): T2 sequence (Q13873 whole entry)

[4] = system: BMP2-inducible protein kinase (Homo sapiens); experiment: Binding affinity to recombinant BMP2K (unknown origin) assessed as change in melting temperature at 10 uM by DSF assay
[5] = target: T4, Serine/threonine-protein kinase 3 (Homo sapiens) (UniProt Q13188); experiment: Binding affinity to recombinant STK3 (unknown origin) assessed as change in melting temperature at 10 uM by DSF assay; in short: as §1
T4 sequence (whole entry): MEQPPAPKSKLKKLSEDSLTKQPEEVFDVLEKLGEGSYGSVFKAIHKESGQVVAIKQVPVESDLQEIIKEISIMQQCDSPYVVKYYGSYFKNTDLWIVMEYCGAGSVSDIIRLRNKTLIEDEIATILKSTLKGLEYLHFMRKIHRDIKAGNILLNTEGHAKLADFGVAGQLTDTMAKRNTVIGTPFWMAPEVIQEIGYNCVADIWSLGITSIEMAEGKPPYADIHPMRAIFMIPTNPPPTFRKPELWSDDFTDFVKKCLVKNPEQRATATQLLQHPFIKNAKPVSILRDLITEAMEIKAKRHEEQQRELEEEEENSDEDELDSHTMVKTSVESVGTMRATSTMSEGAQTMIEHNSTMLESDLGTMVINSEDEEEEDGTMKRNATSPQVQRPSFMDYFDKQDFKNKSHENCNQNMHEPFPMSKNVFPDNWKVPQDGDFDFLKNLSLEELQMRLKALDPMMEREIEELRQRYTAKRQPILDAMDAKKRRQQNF

[6] = target: T1, Glycogen synthase kinase-3 beta; experiment: Inhibition of N-terminal NanoLuc-fused full length lysed GSK3B (unknown origin) transfected in HEK293T cells incubated for 2 hrs in presence of tracer K8 by NanoBRET assay; assay type: cell-based
In short: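 GSK3B NanoBRET run in the lysed mode, with cells permeabilized by digitonin to bypass compound cell penetration. EC50 values were derived from tracer displacement.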
Target sequence in this assay (P49841 whole entry): as the sequence (P49841 whole entry, looked up) above

[7] = target: T3, Bone morphogenetic protein receptor type-2 (Homo sapiens); experiment: Binding affinity to BMPR2 (unknown origin) assessed as change in entropy by ITC assay
In short: (§2)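 Binding measured by isothermal titration calorimetry against the recombinant BMPR2 kinase domain. Thermodynamic binding parameters, including the dissociation constant, were derived from the titration data.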

TGF-beta receptor type-1 = target: T5, TGF-beta receptor type-1 (Homo sapiens, UniProt P36897); experiment: Inhibition of ALK5 (unknown origin) assessed as dissociation constant
T5 sequence (P36897 whole entry): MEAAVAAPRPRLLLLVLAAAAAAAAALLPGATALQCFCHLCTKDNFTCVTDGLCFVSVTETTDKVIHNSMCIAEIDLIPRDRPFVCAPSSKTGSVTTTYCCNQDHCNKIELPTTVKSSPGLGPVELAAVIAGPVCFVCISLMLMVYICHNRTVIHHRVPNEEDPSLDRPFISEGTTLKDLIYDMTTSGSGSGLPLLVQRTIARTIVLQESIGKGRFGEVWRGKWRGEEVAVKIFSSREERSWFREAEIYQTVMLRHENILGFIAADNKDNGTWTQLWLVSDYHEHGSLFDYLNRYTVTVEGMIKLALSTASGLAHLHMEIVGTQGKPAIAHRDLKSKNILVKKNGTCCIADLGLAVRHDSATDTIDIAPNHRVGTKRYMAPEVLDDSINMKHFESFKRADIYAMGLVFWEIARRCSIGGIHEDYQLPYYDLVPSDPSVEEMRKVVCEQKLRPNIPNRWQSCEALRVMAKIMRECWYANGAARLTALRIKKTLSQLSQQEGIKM

[8] = target: Glycogen synthase kinase-3 alpha (Homo sapiens, UniProt P49840); experiment: Inhibition of N-terminal NanoLuc-fused full length GSK3A (unknown origin) transfected in HEK293T cells incubated for 2 hrs in presence of tracer K8 by NanoBRET assay; assay type: cell-based
Sequence of Glycogen synthase kinase-3 alpha (P49840 whole entry, the tested form may be a part): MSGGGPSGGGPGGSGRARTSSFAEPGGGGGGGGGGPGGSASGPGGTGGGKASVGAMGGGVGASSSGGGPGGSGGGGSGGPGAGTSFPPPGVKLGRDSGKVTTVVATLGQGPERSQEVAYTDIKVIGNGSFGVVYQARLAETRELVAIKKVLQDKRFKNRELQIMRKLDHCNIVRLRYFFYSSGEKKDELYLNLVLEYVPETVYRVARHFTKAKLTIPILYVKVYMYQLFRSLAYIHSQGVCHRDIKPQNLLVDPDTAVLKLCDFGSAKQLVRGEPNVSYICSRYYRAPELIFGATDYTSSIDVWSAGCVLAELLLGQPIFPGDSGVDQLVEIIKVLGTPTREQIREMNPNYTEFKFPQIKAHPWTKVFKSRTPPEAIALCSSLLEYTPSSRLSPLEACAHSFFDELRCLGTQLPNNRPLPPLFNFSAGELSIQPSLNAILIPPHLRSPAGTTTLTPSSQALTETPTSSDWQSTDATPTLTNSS
In short: (§3)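 Cellular target engagement by NanoBRET in intact cells expressing NanoLuc-fused GSK3A or GSK3B, with EC50 values derived from tracer displacement.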

[9] = target: T2, Bone morphogenetic protein receptor type-2; experiment: Inhibition of BMPR2 (unknown origin) assessed as dissociation constant by ITC assay; in short: as §2
[10] = target: T1, Glycogen synthase kinase-3 beta; experiment: Inhibition of N-terminal NanoLuc-fused full length intact GSK3B (unknown origin) transfected in HEK293T cells incubated for 2 hrs in presence of tracer K8 by NanoBRET assay; assay type: cell-based; in short: as §3
Target sequence in this assay (P49841 whole entry): as the sequence (P49841 whole entry, looked up) above

[11] = target: T3, Bone morphogenetic protein receptor type-2 (Homo sapiens); experiment: Binding affinity to BMPR2 (unknown origin) assessed as change in enthalpy by ITC assay; in short: as §2

| Compound | ΔTm [1] [°C] | IC50 [2] [nM] | ΔTm [3] [°C] | ΔTm [4] [°C] | ΔTm [5] [°C] | IC50 [6] [nM] | deltaS [7] [cal/mol.K] | Kd (TGF-beta receptor type-1) [nM] | IC50 [8] [nM] | Kd [9] [nM] | IC50 [10] [nM] | deltaH [11] [kcal/mol] |
| --- | --- | --- | --- | --- | --- | --- | --- | --- | --- | --- | --- | --- |
| O=C1NCCc2cccc(c2)Nc2nccc(n2)Nc2cc1[nH]n2 | 7.2 | 461 | 5 |  |  |  |  |  |  |  |  |  |
| O=C1NCCCCCCNc2nccc(n2)Nc2cc1[nH]n2 | > 5 |  |  | > 5 | > 5 |  |  |  |  |  |  |  |
| N#CCc1ccc(Nc2nccc(Nc3cc(C4CC4)[nH]n3)n2)cc1 | 14 | 36.2 | 9.2 |  |  | 1.2 | -1.97 | 324 | 4 | 186 | 3.8 | -9.61 |
| O=C1NCCCCCNc2nccc(n2)Nc2cc1[nH]n2 | 4.9 | 630 | 4.6 |  |  | 3500 |  |  | > 45000 |  | > 45000 |  |
